Screening data as filed in PubChem.
PfG6PD inh: PfG6PD (Plasmodium falciparum) enzyme inhibition. hit rate 0.78% among 350,000. inhibition, % at 20 µM. AID 504690. PfGluPho enzyme, NADPH resazurin-diaphorase fluorescence;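 active = inhibition reaching at least a set limit at 20 µM in the primary screen, cut at about 59% in these data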
G6PDH counter: counter-screen for G6PDH assay hits: L. mesenteroides G6PDH inhibition; Purified L. mesenteroides G6PDH, diaphorase/resazurin coupled fluorescence, 45 min; hit rate 0.12% among 200,000; inhibition, % at 5 µM; in the data active = inhibition above about 50%
HKDC1 inhibitor: inhibitors of human hexokinase HKDC1. inhibition, % at 20 µM. AID 493160. Q2TB90. recombinant HKDC1, G6PDH/diaphorase resazurin coupled fluorescence. hit rate 0.16% among 340,000;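 active = inhibition above about 35% when tested at 20 µM, limit read from the data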
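Incubation: 90 min at room temperature in dark / Material: recombinant HKDC1 (HK5) hexokinase enzyme, produced in-house / Quantity: enzyme 5 µg/mL final / Compound: one dose of 20 µM, 1% DMSO / Reagent: glucose and ATP substrates / Buffer or medium: Tris pH 8.0 buffer with MgCl2, Tween-20, BSA, BME / Technique: resorufin fluorescence at 613 nm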
Diaph inh CS: diaphorase inhibition or chemical oxidation counter-screen; diaphorase resazurin-to-resorufin fluorescence, NADH, 16 min; bacterial (C. kluyveri) enzyme, not human; inhibition, % at 20 µM; hit rate 0.69% among 190,000;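 active = primary screen inhibition at 20 µM above a set limit, cut at about 50% in these data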
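controls = No-NADH positive control and DMSO neutral control | system = Clostridium kluyveri diaphorase enzyme | timing = reaction incubation of 16 min at room temperature | signal = resorufin fluorescence 544/590 nm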
Of the large screens only hits and unclear results are named; the others gave an inactive call. The list is not random: actives were taken first. Their share in the collection is about 1.2%.

CCOC(=O)C1CCCN(Cc2cc(OC)c(O)c(OC)c2)C1 (centres undefined)	none
CCOC(=O)C1(Cc2ccccc2C)CCCN(Cc2cn(C)nc2C)C1 (centres undefined)	none
Cc1ccc(NC(=S)Nc2cccc3cnccc23)c(C)c1	Diaph inh CS 59
O=C(O)CCSc1nnc(SCC(=O)NC2CCS(=O)(=O)C2)s1 (centres undefined)	none (no result: G6PDH counter, Diaph inh CS)
CCOC(=O)N1CCN(c2cc(NCCO)c([N+](=O)[O-])c3nonc23)CC1	none
COCC(C)N1C(=O)Cc2c1nc(N)c1c(N)nc(N3CCN(c4ccccc4F)CC3)c(C#N)c21 (centres undefined)	Diaph inh CS 60
CCN=c1scc(C)n1/N=C/c1cc(Br)c(O)c(Br)c1	none
Cc1cc(Cn2nc(-c3ccccc3)cc2C(=O)NCC2CC2)on1	none (no result: G6PDH counter, Diaph inh CS)
O/C(=C\c1nc2ccccc2nc1/C=C(\O)c1ccccc1)c1ccccc1	G6PDH counter 50.8
Oc1ccc(/C=N\Nc2cc(N3CCOCC3)nc(N3CCOCC3)n2)c(O)c1	none
Cc1ccc(COn2c(-c3ccc(Cl)cc3)nc3ccc([N+](=O)[O-])cc32)cc1	none
C[C@@H]1CN([C@H](C)CO)C(=O)CCCn2cc(nn2)CO[C@H]1CN(C)C(=O)Nc1ccc(F)cc1	none (no result: G6PDH counter, HKDC1 inhibitor, Diaph inh CS)
COc1cc(COC(=O)Oc2ccc(CNC(C)=O)cc2OC)c([N+](=O)[O-])cc1OC	none (no result: G6PDH counter, Diaph inh CS)
O=C(Nc1cccn(Cc2c(F)cccc2Cl)c1=O)NC1CCCCC1	none
O=C1c2ccccc2C(=O)c2c1ccc1c(=O)n(C3CCCCC3)[nH]c21	none
COc1cc(/C=C2/C(=O)c3cccc([N+](=O)[O-])c3C2=O)c(Br)cc1O	Diaph inh CS 50.3
CCc1ccc2[nH]c(=O)c(C3C(C#N)=C(N)Oc4c3ccc3cccnc43)cc2c1 (centres undefined)	Diaph inh CS 52
Oc1cccc(C=Nc2cccc3ccccc23)c1O	none (no result: G6PDH counter, Diaph inh CS)
COc1ccccc1N=C1NC(=O)/C(=C/c2ccc(N(C)C)cc2)S1	none (no result: G6PDH counter, Diaph inh CS)
[O-]/[N+](=C/c1ccc(F)cc1)c1ccc(Cl)cc1	PfG6PD inh 64.7
O=C1c2cccc3c(N4CCCCC4)ccc(c23)C(=O)N1c1ccccn1	Diaph inh CS 52.1
CCC(=O)N(CC)C1=C(O)c2ccccc2C(=O)C1=O	G6PDH counter 52
COc1cc(CN2CCN(c3ccccc3F)CC2)cc(OC)c1O	G6PDH counter 54
CC1CCCC(NC(=S)NC(=O)c2ccco2)C1C (centres undefined)	none (no result: G6PDH counter, Diaph inh CS)
COC(=O)c1nccnc1N	none (no result: G6PDH counter, Diaph inh CS)
N#Cc1c(NCCO)nc(NCc2ccccc2)c2c1CCN(Cc1ccccc1)C2	Diaph inh CS 59
C/C(=N/Nc1ccccc1[N+](=O)[O-])c1ccc(C)c([N+](=O)[O-])c1	none (no result: G6PDH counter, Diaph inh CS)
O=[N+]([O-])c1cc2oc3c(c2c(C=NCc2ccncc2)c1O)CCCC3	Diaph inh CS 56
CC(C)[C@H](NC(N)=O)C(=O)NCCc1ccc(Cl)cc1	Diaph inh CS 66.8
CCCCNC1=CC(=O)C(=O)c2ccccc21	G6PDH counter 59.5 (no result: Diaph inh CS)
O=c1ccc2cc3c([nH]c4ccc(Br)cc43)oc-2c1O	Diaph inh CS 76 (no result: PfG6PD inh, HKDC1 inhibitor)
COc1ccc(-n2cc(-c3ccccc3)[nH]c2=S)cc1	none
COc1cccc(C(=O)NCCSc2ccc(C)cc2)c1	none
C=C1[C@H]2O[C@H]2[C@@H](OC(C)=O)[C@@]2(C)[C@@H](OC(C)=O)C[C@@H](OC(C)=O)[C@@](C)(O)[C@@H]2[C@@H](OC(C)=O)[C@@]2(O)[C@@H](C)C(=O)O[C@H]2[C@H]1Cl	none (no result: G6PDH counter, Diaph inh CS)
O=C(N/N=C/c1ccccc1Cl)c1nc2ccc([N+](=O)[O-])cc2c(=O)[nH]1	Diaph inh CS 57.9
Oc1ccc(/C=N/Nc2cc(N3CCOCC3)nc(N3CCOCC3)n2)cc1O	Diaph inh CS 64
COc1ccccc1NC(=O)CSc1ccc(-c2cccs2)nn1	Diaph inh CS 57
C=CCSC1=N/C(=C\c2cc(OCC)c(OC(C)=O)c([N+](=O)[O-])c2)C(=O)S1	Diaph inh CS 56.8
Cc1noc(NS(=O)(=O)c2ccc(NC(=O)CSc3nnc4c(n3)[nH]c3ccccc34)cc2)c1C	Diaph inh CS 65
CN1CCCc2cc(C=O)ccc21	none
CN1CSC2=C(C#N)C(c3cccc(OCc4ccccc4)c3)CC(=O)N2C1 (centres undefined)	PfG6PD inh 92
CNc1ccc(Br)cc(C(=O)/C=C/c2ccc3c(c2)OCO3)c1=O	Diaph inh CS 56.7
Cc1ccc(NC(=O)CN2C(=O)S/C(=C/c3ccc(-c4cccc(C(=O)O)c4)o3)C2=O)cc1	Diaph inh CS 57
